MC4R antagonist = human MC4R antagonism in cAMP assay; 360,000 compounds, 0.48% hits; inhibition, % at 6.5 µM; P32245; MC4R-expressing cells, MTII-stimulated cAMP, LANCE TR-FRET;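 active = inhibition above its plate's cutoff, the mean of tested wells on that plate plus 3 SD, cut at about 29% in these data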
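Test system: U2OS cells stably expressing human melanocortin 4 receptor (MC4R); also added: Melanotan II challenge; compound: 6.5 µM single dose; timing: 30-min compound preincubation, 1-h Melanotan II challenge, 1-h detection, room temperature; signal: Eu-cAMP/anti-cAMP TR-FRET, emission 671 nm; repeats: one well per compound, no replicates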
aDG glyco up = alpha-DG glycosylation activation; AID 624168; activation, % at 10 µM; Pro5-aDG cells, alpha-DG glycosylation AlphaScreen (IIH6); 0% Pro5, 100% B10-LARGE cell signal; 360,000 compounds, 0.22% hits;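 active = activation of at least 8% versus controls, or a plate z-score of at least 8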;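 note: Pro5 are CHO cells carrying HIG-tagged alpha-DG that lacks glycosylation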
MC4R ag barr = agonists of human melanocortin 4 receptor (MC4R) beta-arrestin. U2OS MC4R beta-arrestin complementation, luminescence; percent of melanotan II response, DMSO zero. activation, % at 8.9 µM. 360,000 compounds, 0.98% hits. AID 540308;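 active = activation above a per-plate cutoff, the mean activation of sample wells on that plate plus 3 SD, cut at about 8% in these data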
TbMetRS inhib = Trypanosoma brucei MetRS inhibition; 360,000 compounds, 0.4% hits; purified T. brucei MetRS, ATP depletion, Kinase-Glo luminescence; inhibition, % at 11.9 µM;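 active = inhibition above a per-plate cutoff of the control wells' mean inhibition plus 3 SD, cut at about 5.5% in these data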
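Assay system: T. brucei methionyl-tRNA synthetase, purified | Medium: HEPES buffer with MgCl2, KCl, DTT, spermine, BSA, pyrophosphatase | Compound: 11.9 µM single point | Incubation: 15 min enzyme-compound preincubation, 2 h reaction, 10 min detection, 25 °C | Measured by: Kinase-Glo luciferase luminescence reporting remaining unconsumed ATP | Measure: % inhibition normalized to control-well medians | Replication: Singlicate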
H9c2 TAG inh = triacylglycerol accumulation inhibition. H9c2 cells, Nile Red lipid (TAG) fluorescence; cells loaded with 200 µM oleic acid. inhibition, % at 12.5 µM. 230,000 compounds, 0.66% hits;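 active = pattern-corrected inhibition of lipid staining of at least 50% with the nuclear-stain viability signal not falling by more than 50%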
NTR1 ag = agonists of human neurotensin receptor NTR1; 330,000 compounds, 0.17% hits; NTR1-U2OS beta-arrestin-GFP spot imaging, agonist mode; P30989; activation, % at 20 µM; AID 493036;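 active = activation at or above 40% of the spot to cytoplasm intensity ratio, with at least 20 cells analyzed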
MC4R barr conf = human MC4R beta-arrestin agonism confirmation. shares compounds with MC4R ag barr. U2OS MC4R beta-arrestin recruitment, luminescence; scaled DMSO 0%, Melanotan II 100%. activation, % at 8.9 µM. 2,400 compounds, 31% hits. AID 602192;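 active = mean activation across replicates above the hit cutoff set in the earlier primary screen, cut at about 8% in these data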
MOR DOR agonist = counter-screen for MC4R agonists: agonists of mu-delta opioid heterodimer; activation, % at 9.2 µM; shares compounds with MC4R ag barr; U2OS PathHunter beta-arrestin, beta-gal luminescence; percent of deltorphin B response, DMSO zero; 2,400 compounds, 5.8% hits; AID 602194;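 active = mean activation across replicates exceeds the hit threshold derived in the earlier primary screen, cut at about 18% in these data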
Target sequence (P35372 whole entry, looked up): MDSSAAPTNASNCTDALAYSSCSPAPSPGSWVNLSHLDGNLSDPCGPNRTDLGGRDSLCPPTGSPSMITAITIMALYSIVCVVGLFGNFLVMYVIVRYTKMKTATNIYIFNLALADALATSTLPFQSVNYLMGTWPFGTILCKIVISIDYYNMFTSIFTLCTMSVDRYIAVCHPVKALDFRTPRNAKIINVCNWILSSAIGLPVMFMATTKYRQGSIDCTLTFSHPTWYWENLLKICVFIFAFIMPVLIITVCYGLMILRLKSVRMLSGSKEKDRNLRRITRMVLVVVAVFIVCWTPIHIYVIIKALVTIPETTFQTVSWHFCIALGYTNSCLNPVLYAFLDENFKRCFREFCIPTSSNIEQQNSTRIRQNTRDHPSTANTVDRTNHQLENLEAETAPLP
Target sequence (P41143 whole entry, looked up): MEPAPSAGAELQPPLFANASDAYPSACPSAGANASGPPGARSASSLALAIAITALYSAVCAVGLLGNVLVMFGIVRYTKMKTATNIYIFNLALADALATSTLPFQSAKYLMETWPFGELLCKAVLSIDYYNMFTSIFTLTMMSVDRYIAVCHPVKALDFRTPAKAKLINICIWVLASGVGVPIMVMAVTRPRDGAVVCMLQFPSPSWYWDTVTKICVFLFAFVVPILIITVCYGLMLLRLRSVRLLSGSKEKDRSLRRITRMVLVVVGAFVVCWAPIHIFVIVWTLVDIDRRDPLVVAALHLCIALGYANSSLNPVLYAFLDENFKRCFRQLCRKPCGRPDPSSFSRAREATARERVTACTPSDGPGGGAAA
A number is an active result; i = inactive; nt = no result given. Most compounds without a hit are left out; they make up all but 2.4% or so of the library.

SMILES	MC4R antagonist	aDG glyco up	MC4R ag barr	TbMetRS inhib	H9c2 TAG inh	NTR1 ag	MC4R barr conf	MOR DOR agonist
CC(=O)Nc1nnc(SCC(=O)NC2CC2)s1	i	i	i	i	nt	i	nt	nt
O=C(Nc1ccc(N2CCCC2)c(Cl)c1)c1ccc([N+](=O)[O-])cc1	i	i	21	i	i	i	i	i
COc1ccc(CN(C(=S)Nc2ccccc2)C2CC(=O)N(c3ccc(F)cc3)C2=O)cc1 (configuration not stated)	i	i	i	i	i	i	nt	nt
CC(=O)Nc1cc(-c2cccc(F)c2)cn2c(-c3ccc(F)cc3)cnc12	i	i	40	i	i	nt	64	i
COc1cc(-c2nc3ccc4ccccc4c3c3c2CCC3)cc(OC)c1O	i	i	i	i	nt	i	nt	nt
CCCNC(=O)C1(C)CCCN(CC(=O)c2ccc3c(c2)OCCO3)C1 (configuration not stated)	i	i	i	i	i	nt	nt	nt
Cc1ccc(-c2nc3ccccc3o2)cc1NC(=S)NC(=O)c1cc2ccccc2o1	i	i	17.0	i	nt	nt	11.3	i
CCc1nc2ccc(C(=O)Nc3ccc(OC)c(OC)c3)cn2c1N(C)CCC(C)C	i	i	i	i	i	nt	nt	nt
N#CC(C(=O)c1ccccc1)=C1SCCS1	i	i	i	i	i	i	nt	nt
C[C@H]1CN([C@@H](C)CO)S(=O)(=O)c2ccc(-c3ccccc3)cc2O[C@H]1CN(C)C(=O)C1CCC1	i	i	i	i	i	nt	nt	nt
Cc1ccc2nc(-c3ccc(NC(=O)CSc4nc(N)cc(=O)[nH]4)cc3)sc2c1	i	i	13.4	i	i	i	i	i
COc1cc(C2c3cc4c(cc3C(O)C3COCC23)OCO4)cc(OC)c1OC (configuration not stated)	i	i	i	i	i	nt	nt	nt
Cc1cc(N2C(=O)C(O)=C(C(=O)c3cc4ccccc4o3)C2c2ccc([N+](=O)[O-])cc2)no1 (configuration not stated)	i	i	i	i	nt	i	nt	nt
COc1cccc(Nc2nnc(SCN3C(=O)c4ccccc4C3=O)s2)c1	i	i	14	i	nt	i	i	i
O=C(NCc1ccccn1)c1ccc(Cn2c(=S)[nH]c3ccc(Br)cc3c2=O)cc1	i	i	i	i	i	i	nt	nt
O=C(O)c1cccc(NC(CNS(=O)(=O)c2ccc(Cl)cc2)c2ccccc2)c1 (configuration not stated)	i	i	i	i	i	i	nt	nt
CNC[C@@H]1OCc2ccccc2-c2c(n(C)c3ccccc23)C(=O)N([C@H](C)CO)C[C@H]1C	i	i	i	i	i	nt	nt	nt
CS(=O)(=O)c1nc(-c2ccc(F)cc2)cc(C(F)(F)F)n1	i	i	i	i	i	nt	nt	nt
O=S(=O)(CC(CN1CCOCC1)N1CCOCC1)c1ccccc1 (configuration not stated)	i	i	9.6	i	nt	i	i	i
CCC(CC)C(=O)N(C)c1c(C)nc2c(OCC3CCCCC3)cccn12	i	i	i	i	i	nt	nt	nt
O=C1N(Nc2ccccc2)C(c2ccc(Br)cc2)C12CCCCC2 (configuration not stated)	i	i	24	i	nt	i	10	i
CN(c1ccccc1)c1nc(N)c([N+](=O)[O-])c(NCc2ccccc2)n1	i	i	i	i	i	i	nt	nt
COc1ccc(CNC(=S)Nc2ccc(-c3ccccc3)cc2)cc1	i	i	13	i	i	i	i	i
CCOC(=O)C1=C(C)N(C)C(=S)NC1c1c(OCC)ccc2ccccc12 (configuration not stated)	i	i	20.8	i	i	i	i	i
C=CCn1c(-c2cccc(Cl)c2)n[nH]c1=S	i	i	i	i	i	i	nt	nt
SMILES	MC4R antagonist	aDG glyco up	MC4R ag barr	TbMetRS inhib	H9c2 TAG inh	NTR1 ag	MC4R barr conf	MOR DOR agonist
c1ccc(-c2cc(-c3nn4c(-c5ccco5)nnc4s3)c3ccccc3n2)cc1	i	i	9.7	i	nt	i	i	i
Cc1ccc(Cl)cc1N1CCN(S(=O)(=O)c2ccc3[nH]c(=O)ccc3c2)CC1	i	i	10	i	i	i	11	i
CCOc1cc(/C=N/NC(N)=O)cc(Br)c1OCc1ccccc1	i	i	i	i	i	i	nt	nt
CC(C)(C)OC(=O)N/N=C\c1ccc([N+](=O)[O-])s1	i	i	i	i	i	i	nt	nt
CO/N=C(/CS(=O)Cc1ccc(Cl)cc1)c1ccc(Cl)cc1 (configuration not stated)	i	i	13.6	i	nt	i	i	i
Cn1c(SCC(=O)c2ccc3c(c2)Cc2ccccc2-3)nnc1-c1ccccc1	i	i	11	i	i	i	9.4	i
CCC[C@@H](CN1CCC[C@H]1CN1C(N)=NC[C@@H]1Cc1ccccc1)N1C[C@@H](Cc2ccccc2)N(CCc2ccc(Cl)c(Cl)c2)C1=N	i	i	i	i	i	i	nt	nt
C=C1C2(C(=O)Nc3ccc(SC(F)F)cc3)CCC(C2)C1(C)C (configuration not stated)	i	i	17	i	nt	i	i	i
CC(=O)Nc1ccc(C(=O)CSc2cc(C)c3cccc(C)c3n2)cc1	i	i	28	i	nt	i	i	i
CCNC(=O)C[C@@H]1C=C[C@@H](NS(=O)(=O)c2ccc(F)cc2)[C@@H](CO)O1	nt	i	nt	i	nt	nt	nt	nt
COc1ccccc1-c1cc(NC(C)=O)c2ncc(-c3ccccc3)n2c1	i	i	16	i	i	nt	18	i
CCCN(C)C1CN(Cc2cn(Cc3cc(C)cc(C)c3)nn2)S(=O)(=O)C1 (configuration not stated)	nt	i	nt	i	nt	nt	nt	nt
Clc1cccc(-c2nc3nc4ccccc4nc3n2Cc2ccccc2)c1	i	i	24	i	nt	i	i	i
CCCCc1nc2sc3c(SCC(=O)NCc4ccco4)ncnc3c2c2c1CCC2	i	i	14	i	i	i	i	i
O=C1C2=C(NC(=S)NC2c2ccc(Cl)cc2)NC(c2ccc(Cl)cc2)N1c1ccc(Cl)cc1 (configuration not stated)	i	i	18.8	i	i	i	29.2	i
COc1ccc(OCC(=O)Nc2cccc(-c3nc4ccccc4o3)c2)cc1	i	i	19	i	nt	i	i	i
CCc1nc2ccc(C(=O)N(C)CCCN(C)C)cn2c1N(C=O)CCC(C)C	i	i	i	i	i	nt	nt	nt
COc1cccc(C(C)(O)c2nc(-c3ccc(F)cc3OC)cs2)c1 (configuration not stated)	i	i	i	i	i	nt	nt	nt
